Values after ≈ are worked out from the molar mass of the structure shown. Active and inactive are the calls of the source. No cut-off for these calls is given here. Bounds are passed on as bounds.

The values below come from ChEMBL document CHEMBL4382230, “Structure-activity relationships, biological evaluation and structural studies of novel pyrrolonaphthoxazepines as antitumor agents” (Eur J Med Chem, 2019).

For series [1], the system named is SCC-4. The series can be described thus: Cytotoxicity against human SCC4 cells after 48 hrs by MTT assay. Type of series: functional, cell-based. The following applies: SCC-4, 48 h. The essentials: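 Cells (NCI-H929 in RPMI-1640 GlutaMAX; SCC4 in DMEM GlutaMAX; 10% FBS, 37 °C, 5% CO2) treated with increasing concentrations for 48 h. IC50 is the mean of three independent experiments.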
(Tetrazolium assays rely on reduction of a dye to a coloured formazan, in cell work by metabolically active cells.)

Series [2] in a line: Chemical stability of compound in pH 7.4 aqueous solution assessed as compound remaining after 24 hrs by HPLC analysis. Type of series: physicochemical. The following applies: read-out: Stability.
Series [3] relates to Ca9-22. In words: Cytotoxicity against human Ca9-22 cells after 72 hrs by MTT assay. The following applies: Ca9-22, 72 h. Type of series: functional, cell-based.
The test system of series [4] is HCC827. In words: Cytotoxicity against human HCC827 cells assessed as reduction in cell survival at 0.1 to 10 uM after 18 hrs by MTT assay. It is filed as functional, cell-based. The procedure, abridged: (§1)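 Seeded at 2,500 cells/well in medium with 10% serum. After adhesion, exposed to 0.1, 1 and 10 μM in medium with 5% serum for 18 h. Medium then replaced with fresh medium containing 1.2 mM MTT for 4 h; formazan dissolved in DMSO, absorbance at 540 nm. Results given as % of basal response.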

The subject of series [5] is HL-60. The series can be described thus: Induction of autophagy in serum starved human HL60 cells assessed as increase in LC3B-2 levels at 10 uM after 105 mins in presence of lysosomal inhibitor chloroquine by immunoblot analysis. It is filed as functional, cell-based. The essentials:
(§2)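 HL-60 in serum-supplemented RPMI 1640, or starved in Earle's Balanced Salts for 15 min beforehand, then treated with 10 μM compound with or without 40 μM chloroquine for 1 h 45 min or 16 h. LC3B-II measured by immunoblot, densitometry normalized to actin, three independent experiments, Student's T-test.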
(In general: Immunoblotting shows a protein as a band on a membrane.)

Series [6] deals with T1, Tubulin (Homo sapiens) (UniProt P68371+Q9H4B7+P0DPH7+P68366+Q13509+Q71U36+P04350+Q3ZCM7+P07437+P68363+Q9BQE3+Q6PEY2+Q13885+Q9BVA1+Q9BUF5). In words: Displacement of podophyllotoxin from tubulin (unknown origin) by ultracentrifugation method. It is filed as protein-complex assay.
Series [7] relates to PC-9. The series can be described thus: Induction of apoptosis in human PC9 cells assessed as reduction in cyclin D1 expression at 10 uM after 18 hrs by Western blot analysis. It is filed as functional, cell-based. The essentials:
(§3)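 PC9 and HCC827 maintained in DMEM with 10% FBS, then exposed to 10 μM compound for 18 h in 5% serum. Caspase 3 activation and cell cycle proteins examined by western blot.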

The test system of series [8] is NIH3T3. The series can be described thus: Cytotoxicity against mouse NIH/3T3 cells harboring MDR G185 after 48 hrs by MTT assay. Type of series: functional, cell-based. The following applies: NIH3T3, 48 h. The essentials: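 Cells seeded at 12,000 to 17,000 per well depending on line, incubated overnight, then given serial dilutions of ligand for 48 h. MTT at 2.5 mg/mL added for 4 h at 37 °C, formazan solubilized overnight (10% SDS, 45% dimethylformamide, pH 5.5), absorbance read at 595/690 nm. IC50 from log-dose response curves; mean ± SE of three independent assays.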

Series [9] has as its system NCI-H929. The series can be described thus: Induction of apoptosis in human NCI-H929 cells at 500 nM after 48 hrs by Annexin V/propidium iodide staining-based flow cytometric analysis relative to control. Type of series: functional. The essentials: (§4)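 Seeding density: NCI-H929 and Ca9.22 at 30×10^4 cells/mL, SCC4 at 15×10^4 cells/mL. Cells exposed 48 h to compound (500 nM; 50 μM in SCC4 for one compound) or vehicle (1% EtOH v/v). Annexin V/PI staining, flow cytometry, 10,000 cells gated on vehicle-treated cells. Three independent experiments, mean ± S.E.M, T-test.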
Background: Flow cytometry measures light scatter and fluorescence of single cells or particles in a stream.

Series [10] is described as follows: Solubility of compound in pH 7.4 aqueous solution after 12 hrs by HPLC analysis. It is filed as physicochemical. The procedure, abridged:
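Water solubility at pH 7.4 measured by HPLC analysis.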

The subject of series [11] is A549. The series can be described thus: Cytotoxicity against human A549 cells assessed as reduction in cell survival at 0.1 to 10 uM after 18 hrs by MTT assay. Type of series: functional, cell-based. The procedure, abridged:
as §1

Series [12] has as its system HL-60. In words: Induction of autophagy in human HL60 cells assessed as […] in LC3B-2 levels at 10 uM after 16 hrs in presence of lysosomal inhibitor chloroquine by immunoblot analysis. Type of series: functional, cell-based. The essentials:
as §2

In series [13] the test system is HL-60. In words: Cell cycle arrest in human HL60 cells assessed as accumulation of cells at G2/M phase at 10 uM after 24 hrs by propidium iodide staining-based flow cytometric analysis. It is filed as functional. The essentials:
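HL-60 exposed to 10 μM for 24 h, vehicle 0.1% DMSO. Cells plated at 2×10^5 cells/mL, stained in PBS with 0.1% sodium citrate, 0.1% NP40 and propidium iodide for 30 min at room temperature in the dark. DNA content by flow cytometry; G2/M fraction reported.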

For series [14], the system named is PC-9. The series can be described thus: Induction of apoptosis in human PC9 cells assessed as increase in caspase-3 expression at 10 uM after 18 hrs by Western blot analysis. Type of series: functional, cell-based. The essentials:
as §3

In series [15] the test system is HCC827. The series can be described thus: Induction of apoptosis in human HCC827 cells assessed as reduction in cyclin D1 expression at 10 uM after 18 hrs by Western blot analysis. Type of series: functional, cell-based. The essentials:
as §3

Series [16] relates to NB-4. The series can be described thus: Induction of differentiation in human NB4 cells at 500 nM after 24 hrs in presence of ATRA by CD11c staining-based flow cytometric analysis. Type of series: functional, cell-based. The procedure, abridged:
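NB4 exposed to 0.5 μM compound together with 1 μM ATRA for 24 h. Cells stained with PE-conjugated CD11c (mouse IgG1-PE control) for 1 h at 4 °C in the dark, washed, resuspended in PBS with propidium iodide (0.25 μg/mL), then analysed by flow cytometry. Biological triplicates, mean ± S.E.M.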

The test system of series [17] is PC-9. The series can be described thus: Cytotoxicity against human PC9 cells assessed as reduction in cell survival at 0.1 to 10 uM after 18 hrs by MTT assay. It is filed as functional, cell-based. The procedure, abridged:
as §1

The target of series [18] is T1, Tubulin (Homo sapiens). The series can be described thus: Inhibition of tubulin (unknown origin) polymerization at 27.5 uM measured over 70 mins by turbidity method. It is filed as protein-complex assay. The essentials:
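Tubulin at 25 µM in GAB buffer (10 mM sodium phosphate, 30% glycerol, 1 mM EGTA, 6 mM MgCl2, 1 mM GTP, pH 6.7) with 27.5 µM compound or DMSO vehicle. Turbidity is read at 355 nm for 70 min at 37 °C. Data are normalized to the initial stable absorbance plateau to correct for compound absorbance.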

Series [19] can be described thus: Solubility of compound in pH 3 aqueous solution after 12 hrs by HPLC analysis. It is filed as physicochemical.
Series [20] in a line: Apparent solubility of compound in sodium phosphate buffer at 15 uM after 20 mins. It is filed as physicochemical.
Series [21] deals with Ca9-22. In words: Induction of apoptosis in human Ca9-22 cells at 500 nM after 48 hrs by Annexin V/propidium iodide staining-based flow cytometric analysis relative to control. It is filed as functional, cell-based. The procedure, abridged:
as §4

Series [22] can be described thus: Ratio of IC50 for mouse NIH/3T3 cells harboring MDR G185 to IC50 for mouse NIH/3T3 cells. The essentials:
(§5)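 Relative resistance: IC50 in the P-gp overexpressing resistant line divided by IC50 in the parental line. Both IC50s came from the 48 h MTT assay (serial dilutions, absorbance at 595/690 nm, log-dose response curves, three independent assays).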

Series [23] in a line: Ratio of IC50 for human A2780AD cells to IC50 for human A2780 cells. Type of series: functional. The procedure, abridged:
as §5

A word on the IC50: it is the concentration needed to halve the response being measured. Read a high IC50 as weaker potency in that assay. As a reminder, the solubility is the concentration that dissolves in the medium under given conditions. Regarding `CC(=O)OC1=C(c2cccc3ncccc23)Oc2cc3ccccc3cc2-n2cccc21`, the 50% inhibitory concentration (IC50) in [1] is 0.222 µM; in series [3], 4.5 µM; in series [8], 0.084 µM. Also, the remaining at 24 h in series [2] is 95.6%. For the same molecule, the result in [4], in [5], in [7], in series [11], in series [12] and in series [13] was Active. The result in series [14], in [15], in series [16] and in series [17] was Active. The inhibition entry in series [6] and in series [18] was “Active” in each case. The same molecule gave an Activity in series [9] greater than 40%. For the same molecule, the figures for the solubility at 12 h in [10] and in [19] were 458 µM (≈ 192 µg/mL) and 210 µM (≈ 88 µg/mL), respectively. Besides, the solubility at 20 min, 15 µM in series [20] turned out to be 0.17 µM (≈ 0.0711 µg/mL). Also, the result in [21] was inactive. Also, the “Ratio IC50” value came out at 2 in series [22] and 1.15 in [23].
